According to ChEMBL document CHEMBL5058577, “EUbOPEN Chemogenomics Library 2 (Multiplex)” (2022):

Tested on: HEK-293T
Assay: Multiplex assay against HEK293T
Format: toxicity, cell-based
Settings: human
How it was run: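 Hoechst33342, BioTracker Green Microtubule Cytoskeleton Dye, MitoTracker Red and Annexin V Alexa Fluor 680 were added to live cells at seeding, and imaging on a CQ1 microscope at 37°C and 5% CO2 followed compound addition. Gating by CellPathfinder machine learning separated cells into Hoechst high-intensity objects or normal cells, then normal cells into healthy, pyknosed or fragmented nuclei, then pyknosed cells into mitotic or apoptotic. Per cents of healthy-nucleus cells are reported for the tubulin, mitochondrial-mass and membrane-permeability phenotypes.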

[1] = 12 h, 1 µM, compound concentration 1 uM, replicate 1
[2] = 12 h, 1 µM, compound concentration 1 uM, replicate 2
[3] = 12 h, 10 µM, compound concentration 10 uM, replicate 1
[4] = 12 h, 10 µM, compound concentration 10 uM, replicate 2
[5] = 24 h, 1 µM, compound concentration 1 uM, replicate 1
[6] = 24 h, 1 µM, compound concentration 1 uM, replicate 2
[7] = 24 h, 10 µM, compound concentration 10 uM, replicate 1
[8] = 24 h, 10 µM, compound concentration 10 uM, replicate 2
[9] = 48 h, 1 µM, compound concentration 1 uM, replicate 1
[10] = 48 h, 1 µM, compound concentration 1 uM, replicate 2
[11] = 48 h, 10 µM, compound concentration 10 uM, replicate 1
[12] = 48 h, 10 µM, compound concentration 10 uM, replicate 2

Compound: CC(/C=C1\SC(=S)N(CCCC(=O)Nc2ccc(C(=O)O)c(O)c2)C1=O)=C\c1ccccc1
- Population Apoptotic (%) [1]: 34%
- Population Fragmented Nuclei (%) [1]: 6%
- Population Healthy Nuclei (%) [1]: 81%
- Population Hoechst High Intensity Objects (%) [1]: 6%
- Population Membrane Permeable-Phenotype (%) [1]: 0%
- Population Mitochondria Different-Phenotype (%) [1]: 41%
- Population Mitotic Cells (%) [1]: 65%
- Population Normal (%) [1]: 93%
- Population Pyknosed Nuclei (%) [1]: 11%
- Population Tubulin-Different-Phenotype (%) [1]: 31%
- Total Cell Count [1]: 422
- Population Apoptotic (%) [2]: 50%
- Population Healthy Nuclei (%) [2]: 84%
- Population Mitochondria Different-Phenotype (%) [2]: 62%
- Population Mitotic Cells (%) [2]: 50%
- Population Pyknosed Nuclei (%) [2]: 8%
- Population Tubulin-Different-Phenotype (%) [2]: 20%
- Total Cell Count [2]: 389
- Population Apoptotic (%) [3]: 43%
- Population Fragmented Nuclei (%) [3]: 5%
- Population Healthy Nuclei (%) [3]: 76%
- Population Hoechst High Intensity Objects (%) [3]: 7%
- Population Membrane Permeable-Phenotype (%) [3]: 0%
- Population Mitochondria Different-Phenotype (%) [3]: 45%
- Population Mitotic Cells (%) [3]: 56%
- Population Normal (%) [3]: 92%
- Population Pyknosed Nuclei (%) [3]: 18%
- Population Tubulin-Different-Phenotype (%) [3]: 35%
- Total Cell Count [3]: 313
- Population Apoptotic (%) [4]: 51%
- Population Healthy Nuclei (%) [4]: 79%
- Population Mitochondria Different-Phenotype (%) [4]: 49%
- Population Mitotic Cells (%) [4]: 48%
- Population Pyknosed Nuclei (%) [4]: 15%
- Population Tubulin-Different-Phenotype (%) [4]: 26%
- Total Cell Count [4]: 327
- Population Apoptotic (%) [5]: 27%
- Population Fragmented Nuclei (%) [5]: 9%
- Population Healthy Nuclei (%) [5]: 79%
- Population Hoechst High Intensity Objects (%) [5]: 4%
- Population Membrane Permeable-Phenotype (%) [5]: 0%
- Population Mitochondria Different-Phenotype (%) [5]: 28%
- Population Mitotic Cells (%) [5]: 72%
- Population Normal (%) [5]: 95%
- Population Pyknosed Nuclei (%) [5]: 10%
- Population Tubulin-Different-Phenotype (%) [5]: 26%
- Total Cell Count [5]: 604
- Population Apoptotic (%) [6]: 31%
- Population Fragmented Nuclei (%) [6]: 7%
- Population Healthy Nuclei (%) [6]: 83%
- Population Hoechst High Intensity Objects (%) [6]: 7%
- Population Mitochondria Different-Phenotype (%) [6]: 52%
- Population Mitotic Cells (%) [6]: 68%
- Population Normal (%) [6]: 92%
- Population Pyknosed Nuclei (%) [6]: 8%
- Population Tubulin-Different-Phenotype (%) [6]: 21%
- Total Cell Count [6]: 491
- Population Apoptotic (%) [7]: 33%
- Population Fragmented Nuclei (%) [7]: 8%
- Population Healthy Nuclei (%) [7]: 75%
- Population Hoechst High Intensity Objects (%) [7]: 5%
- Population Membrane Permeable-Phenotype (%) [7]: 0%
- Population Mitochondria Different-Phenotype (%) [7]: 34%
- Population Mitotic Cells (%) [7]: 66%
- Population Normal (%) [7]: 94%
- Population Pyknosed Nuclei (%) [7]: 16%
- Population Tubulin-Different-Phenotype (%) [7]: 31%
- Total Cell Count [7]: 369
- Population Apoptotic (%) [8]: 39%
- Population Healthy Nuclei (%) [8]: 79%
- Population Hoechst High Intensity Objects (%) [8]: 6%
- Population Mitochondria Different-Phenotype (%) [8]: 40%
- Population Mitotic Cells (%) [8]: 60%
- Population Normal (%) [8]: 93%
- Population Pyknosed Nuclei (%) [8]: 12%
- Population Tubulin-Different-Phenotype (%) [8]: 20%
- Total Cell Count [8]: 422
- Population Apoptotic (%) [9]: 23%
- Population Fragmented Nuclei (%) [9]: 13%
- Population Healthy Nuclei (%) [9]: 79%
- Population Hoechst High Intensity Objects (%) [9]: 2%
- Population Membrane Permeable-Phenotype (%) [9]: 1%
- Population Mitochondria Different-Phenotype (%) [9]: 16%
- Population Mitotic Cells (%) [9]: 76%
- Population Normal (%) [9]: 97%
- Population Pyknosed Nuclei (%) [9]: 7%
- Population Tubulin-Different-Phenotype (%) [9]: 14%
- Total Cell Count [9]: 998
- Population Apoptotic (%) [10]: 19%
- Population Fragmented Nuclei (%) [10]: 14%
- Population Hoechst High Intensity Objects (%) [10]: 5%
- Population Membrane Permeable-Phenotype (%) [10]: 0%
- Population Mitochondria Different-Phenotype (%) [10]: 26%
- Population Mitotic Cells (%) [10]: 80%
- Population Normal (%) [10]: 94%
- Population Pyknosed Nuclei (%) [10]: 6%
- Population Tubulin-Different-Phenotype (%) [10]: 13%
- Total Cell Count [10]: 673
- Population Apoptotic (%) [11]: 24%
- Population Fragmented Nuclei (%) [11]: 9%
- Population Healthy Nuclei (%) [11]: 79%
- Population Hoechst High Intensity Objects (%) [11]: 3%
- Population Membrane Permeable-Phenotype (%) [11]: 2%
- Population Mitochondria Different-Phenotype (%) [11]: 25%
- Population Mitotic Cells (%) [11]: 75%
- Population Normal (%) [11]: 96%
- Population Pyknosed Nuclei (%) [11]: 10%
- Population Tubulin-Different-Phenotype (%) [11]: 22%
- Total Cell Count [11]: 479
- Population Apoptotic (%) [12]: 39%
- Population Fragmented Nuclei (%) [12]: 11%
- Population Healthy Nuclei (%) [12]: 82%
- Population Hoechst High Intensity Objects (%) [12]: 5%
- Population Mitochondria Different-Phenotype (%) [12]: 23%
- Population Mitotic Cells (%) [12]: 60%
- Population Normal (%) [12]: 94%
- Population Pyknosed Nuclei (%) [12]: 6%
- Population Tubulin-Different-Phenotype (%) [12]: 24%
- Total Cell Count [12]: 555
